TCR-CD3 inh: blocks the human TCR-CD3 interaction | inhibition, % at 9.4 µM | AID 651800 | hit rate 0.37% among 360,000 | TAMRA-labeled TCR probe fluorescence, biochemical; in the data active = inhibition above about 19%;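 also: recombinant mutant TCR 2C K166C tagged with TAMRA read by polarization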
SIAE primary: blocks human sialic acid acetylesterase; Q9HAT2; SIAE FP-Rh probe binding, fluorescence polarization; inhibition, % at 9.66 µM; hit rate 0.69% among 370,000;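 active = inhibition above a cutoff: mean of compounds within the control limits plus 3 SD of those, cut at about 17% in these data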
HTRA1 inh: blocks human HTRA1 serine peptidase. Q92743. recombinant HTRA1, FP-rhodamine activity-based probe, fluorescence polarization. inhibition, % at 5.96 µM. hit rate 0.5% among 340,000; in the data active = inhibition above about 36%
Target sequence (Q92743 whole entry, looked up): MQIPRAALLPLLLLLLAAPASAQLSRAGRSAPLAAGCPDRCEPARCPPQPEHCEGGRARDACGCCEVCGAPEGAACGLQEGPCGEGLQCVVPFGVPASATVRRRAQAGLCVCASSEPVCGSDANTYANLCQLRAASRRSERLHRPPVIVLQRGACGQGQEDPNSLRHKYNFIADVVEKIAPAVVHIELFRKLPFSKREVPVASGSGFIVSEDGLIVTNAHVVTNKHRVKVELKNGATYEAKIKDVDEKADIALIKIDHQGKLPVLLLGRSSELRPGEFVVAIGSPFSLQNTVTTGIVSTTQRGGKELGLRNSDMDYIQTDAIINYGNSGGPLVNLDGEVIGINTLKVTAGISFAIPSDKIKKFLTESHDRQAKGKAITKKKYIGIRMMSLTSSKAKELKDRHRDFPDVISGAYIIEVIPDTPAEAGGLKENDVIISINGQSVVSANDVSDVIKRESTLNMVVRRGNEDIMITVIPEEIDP
ABHD4 inh: inhibits mouse alpha/beta hydrolase domain 4; Q8VD66; AID 720543; inhibition, % at 8.92 µM; purified mABHD4, FP-Rh probe fluorescence polarization; hit rate 0.54% among 370,000;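 active = inhibition exceeding the mean over every tested compound plus 3 SD, cut at about 30% in these data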
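Test system: mABHD4 protein | Buffer or medium: HEPES pH 7.0 buffer, 150 mM NaCl, 0.01% Pluronic F-127 | Probe or stimulus: FP-Rh fluorescent activity-based probe, added after compound pre-incubation | Timing: Pre-incubation 45 min, probe exposure 60 min, at 25 °C | Technique: Fluorescence polarization, excitation 525 nm, emission 598 nm, BODIPY TMR filters | Repeats: Single well per compound (singlicate)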
PRMT1 inh: blocks human protein arginine methyltransferase 1. recombinant PRMT1, activity-based probe fluorescence polarization. inhibition, % at 2.79 µM. hit rate 1.3% among 370,000. AID 652257;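 active = inhibition above about 21% made by adding two undisclosed values, limit read from the data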
PRMT1 inh conf: confirmation of human PRMT1 inhibitors | shares compounds with PRMT1 inh | recombinant His-PRMT1, activity-based probe fluorescence polarization | inhibition, % at 2.79 µM | hit rate 42% among 3,300;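 active = mean inhibition across replicates above the hit cutoff derived for the earlier primary screen, cut at about 22% in these data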
ABHD4 confirm: ABHD4 (mouse) inhibition, FP confirmation; shares compounds with ABHD4 inh; purified mABHD4, FP-Rh probe fluorescence polarization; inhibition, % at 8.92 µM; hit rate 55% among 1,800; AID 720658;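 active = mean inhibition across replicates above the hit cutoff set in the primary screen, cut at about 30% in these data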
Hits are given with their value; - = inactive; . = no result shown. Compounds with a hit are over-represented: about 2.6% of the library has one in this group of screens.

SMILES	TCR-CD3 inh	SIAE primary	HTRA1 inh	ABHD4 inh	PRMT1 inh	PRMT1 inh conf	others
C[C@@H]1COc2cccc(N3CCSCC3)c2S(=O)(=O)N1C	.	-	.	-	-	.
COC(=O)C1CSc2[nH]c(=O)sc2C1c1ccccc1 (stereo not given)	-	-	-	-	46	26
CC(=O)Oc1ccc(N2C(=O)CC(N3CCOCC3)C2=O)cc1 (stereo not given)	-	-	-	-	43	-
COc1cc(OC)cc(C(=O)NC(=S)NNC(=O)c2cnccn2)c1	-	-	-	-	-	.
COC(=O)[C@]12C[C@H](CC(=O)N3CCCCC3)C(=O)N(Cc3cccc4ccccc34)C1=C[C@H](C(C)(C)C)O[C@@H]2C	.	-	.	-	-	.
CC(=O)c1ccc(-n2c(CCC(=O)O)ccc2-c2cccs2)cc1	-	-	-	-	62.8	-
Cc1ccc(-c2[nH]c(-c3ccc(C(=O)O)cc3)nc2-c2ccccc2)cc1	-	-	-	-	-	.
COc1ccc(C(=O)OCC(=O)c2c(N)n(C)c(=O)n(C)c2=O)cc1OC	-	-	-	-	-	.
CC(=O)Nc1ccccc1OCC(=O)c1cc(C)n(Cc2cccs2)c1C	-	-	-	-	-	.
CCOc1ccc(-n2ccnc(SCC(=O)Nc3ccc(OC)cc3OC)c2=O)cc1	-	-	-	-	27	27
COc1ccc(NC(=O)c2cc(-c3ccc(C)o3)nc3ccccc23)c(OC)c1	-	-	.	-	-	.
Cc1ccc(/C=C2/C(=O)c3ccc(C(=O)O)cc3C2=O)o1	-	-	-	34.3	40.6	39.4	ABHD4 confirm=-
Cc1ccc(NC(=O)c2ccc(CS(=O)(=O)Cc3ccccc3C)o2)c(C)c1	.	-	.	-	-	.
Cc1ccc(S(=O)(=O)NCCCNS(=O)(=O)c2ccc(C)cc2)cc1	-	-	-	-	-	.
Cc1nnc(SCC2=C(C(=O)O)N3C(=O)C(NC(=O)c4cccc(F)c4F)C3SC2)s1 (stereo not given)	-	-	-	-	59.2	29.2
O=C(CC(Nc1cccc(Cl)c1Cl)C(=O)O)c1ccccc1 (stereo not given)	-	-	-	-	29.2	-
CC1CCCC(NC2CCCCNC2=O)C1 (stereo not given)	-	-	-	-	27	-
CN(C)c1ccc(NC(=O)CSc2nnc(-c3ccco3)c(-c3ccco3)n2)cc1	-	-	-	-	-	.
Cc1ccc(-c2cc(C(=O)NN=C/C=C/c3ccco3)[nH]n2)cc1C	.	-	.	-	-	.
COC(=O)[C@]1(CC(C)C)NC=C(C(=O)c2ccccc2)[C@@H]1c1cccs1	-	-	.	-	-	.
CC(C)(C)c1cc[n+](-c2[nH]c(=O)sc2/C=N/NC(=O)c2ccccc2[O-])cc1	-	-	-	-	-	.
O=C(/C=C/c1ccco1)NC(=S)Nc1cccc(C(=O)O)c1	-	-	-	-	34	30
CN(C)c1cccc(/C=C2\CC3(OC(=O)c4ccccc4)CCCN2C3)c1 (stereo not given)	.	-	.	-	-	.
O=C(/C=C/c1ccco1)Nc1cc(Cl)ccc1C(=O)O	-	-	-	-	25	-
Cc1ccc(S(=O)(=O)c2cc(OC(=O)c3ccco3)ccc2OC(=O)c2ccco2)cc1	-	-	-	-	-	.
SMILES	TCR-CD3 inh	SIAE primary	HTRA1 inh	ABHD4 inh	PRMT1 inh	PRMT1 inh conf	others
O=C(NCc1n[nH]c(=S)n1-c1cccc(C(F)(F)F)c1)c1ccc(S(=O)(=O)N2CCCCC2)cc1	-	-	-	-	28	-
Nc1c(C(=O)Nc2ccc(Cl)c(Cl)c2)sc2nc(-c3cccnc3)ccc12	-	-	.	-	26	-
Cn1cnc([N+](=O)[O-])c1S(=O)(=O)Oc1ccc(Cl)cc1	-	-	-	-	31	23
NS(=O)(=O)c1ccc(-c2ccc(/C=C3\SC(=S)N(C4CCS(=O)(=O)C4)C3=O)o2)cc1 (stereo not given)	-	-	-	29.7	41.7	-	ABHD4 confirm=-
C/C=C\C=C\C(=O)N1CC2(CC(c3cccc(NC(=O)COc4ccc(Cl)cc4)c3)=NO2)C[C@H]1C(N)=O (stereo not given in full)	-	-	-	-	63	22
COc1ccc2[nH]c(=O)c(CNc3ccccc3)cc2c1	-	-	-	-	25.3	-
CCOC(=O)c1c(-n2cnnn2)sc2c1CCCC2	-	-	-	-	-	.
CC(C)CSc1ncccc1-c1nc2ccccc2[nH]1	.	-	.	-	-	.
COC(=O)[C@]12C[C@H](CC(=O)N3CCSCC3)C(=O)N(CCc3ccc(OC)c(OC)c3)C1=C[C@H](COCc1ccccc1)O[C@@H]2C	.	-	.	-	-	.
O=C(CC(Nc1ccccc1Cl)C(=O)O)c1ccccc1 (stereo not given)	-	-	-	-	30.8	-
Cc1c([N+](=O)[O-])c(C(=O)Sc2ccc(Br)cc2)nn1C	-	-	-	-	49.6	75.5
CCN1C(=O)CC(N2CCC(c3nc4ccccc4[nH]3)CC2)C1=O (stereo not given)	-	-	-	-	-	.
O=C1CC(N2CCN(C(c3ccccc3)c3ccccc3)CC2)C(=O)N1Cc1ccc(N2CCCC2=O)cc1 (stereo not given)	-	-	-	-	-	.
Clc1ccc(-n2c(SCc3cccc4ccccc34)nnc2-c2cccnc2)cc1	.	-	.	-	-	.
NC(=O)N/N=C/c1ccc(-c2ccc([N+](=O)[O-])cc2)o1	-	-	-	-	-	.
COc1cc(-c2c(C#N)c(N)nc3c2c(C)nn3-c2ccc(C)c(C)c2)cc(OC)c1OC	-	-	-	-	-	.
Nc1c(C(=O)Nc2ccc(F)cc2)sc2nc(-c3ccco3)ccc12	-	-	-	-	44	30
N#CC1=C(SCC(=O)c2ccccc2)NC2=C(C(=O)CCC2)C1c1ccco1 (stereo not given)	-	-	-	-	34.8	-
COc1ccc(CC(=O)Nc2ncc([N+](=O)[O-])s2)cc1OC	-	-	-	-	47	-
Nc1cccn2c(-c3ccc(Cl)c(Cl)c3)cnc12	-	-	-	-	31.5	-
O=C(NC1CCCCN(Cc2cccc(C(F)(F)F)c2)C1=O)c1ccc(F)c(F)c1 (stereo not given)	.	-	.	-	-	.
COc1ccc(C(C(=O)NC(C)(C)C)n2c(=O)c(-c3ccco3)nc3ccccc32)cc1 (stereo not given)	-	-	.	-	31	-
CC(=O)Nc1ccc(SCC(=O)NCC2(N3CCCCC3)CCCCC2)cc1	-	-	-	-	41	37
Cc1cccc(-n2nc3c(c2NC(=O)c2ccco2)CS(=O)C3)c1C (stereo not given)	-	-	-	-	-	.
COc1ccc(OC)c(/C=N/NC(=O)c2cc(-c3ccc(C)o3)nc3ccccc23)c1	-	-	-	-	30	-
O=C1C2C3C=CC(CNS(=O)(=O)c4ccccc4[N+](=O)[O-])(O3)C2C(=O)N1c1ccccc1 (stereo not given)	-	-	-	-	76	42
O=C(Nn1c(O)c(C=C2N=c3ccccc3=N2)sc1=S)c1ccccc1	-	-	-	-	49.3	-
C#CCN(C1CC1)S(=O)(=O)c1ccccc1Br	.	-	.	-	-	.

Source: PubChem BioAssay
